From ChEMBL document CHEMBL3259728, “Design, synthesis and biological evaluation of some novel substituted quinazolines as antitumor agents” (2014)

What was measured:
Assay type in all cases: functional
[1] = Growth inhibition of human Hs578T cells assessed as cell growth at 10^-7 M after 48 hrs by SRB assay; details: Hs-578T, read-out: Activity
[2] = Growth inhibition of human MOLT4 cells assessed as cell growth at 10^-4 M after 48 hrs by SRB assay; details: MOLT-4, 48 h, read-out: Activity
[3] = system: SF-268; experiment: Growth inhibition of human SF268 cells assessed as cell growth at 10^-8 M after 48 hrs by SRB assay; details: SF-268, 48 h, read-out: Activity
[4] = Growth inhibition of human HOP92 cells assessed as cell growth at 10^-5 M after 48 hrs by SRB assay; details: HOP-92, 48 h, read-out: Activity
[5] = system: K562; experiment: Growth inhibition of human K562 cells assessed as cell growth at 10^-7 M after 48 hrs by SRB assay; details: K562, 48 h, read-out: Activity
[6] = system: 786-0; experiment: Growth inhibition of human 786-0 cells assessed as cell growth at 10^-6 M after 48 hrs by SRB assay; details: 786-0, 48 h, read-out: Activity
Method in brief: (§1)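 Five-dose NCI panel protocol. Each dose (10^-4 to 10^-8 M, 10-fold steps) was given as 48 h continuous exposure, and protein was measured by SRB staining. Percentage growth at each level is [(Ti−Tz)/(C−Tz)]×100, where Tz is time-zero absorbance and C is untreated control.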

[7] = system: MDA-MB-468; experiment: Growth inhibition of human MDA-MB-468 cells assessed as cell growth at 10^-5 M after 48 hrs by SRB assay; details: MDA-MB-468, 48 h, read-out: Activity
[8] = Growth inhibition of human UO31 cells assessed as cell growth at 10^-7 M after 48 hrs by SRB assay; details: UO-31, 48 h, read-out: Activity
[9] = Growth inhibition of human SF295 cells assessed as cell growth at 10^-8 M after 48 hrs by SRB assay; details: SF-295, 48 h, read-out: Activity
[10] = system: MCF7; experiment: Growth inhibition of human MCF7 cells assessed as cell growth at 10^-8 M after 48 hrs by SRB assay; details: MCF7, 48 h, read-out: Activity
[11] = system: COLO 205; experiment: Growth inhibition of human COLO205 cells assessed as cell growth at 10^-5 M after 48 hrs by SRB assay; details: COLO 205, 48 h, read-out: Activity; method in brief: as §1
[12] = Growth inhibition of human HCT15 cells assessed as cell growth at 10^-8 M after 48 hrs by SRB assay; details: HCT-15, 48 h, read-out: Activity
[13] = system: CCRF-CEM; experiment: Growth inhibition of human CCRF-CEM cells assessed as cell growth at 10^-6 M after 48 hrs by SRB assay; details: read-out: Activity; method in brief: as §1
[14] = Growth inhibition of human MOLT4 cells assessed as cell growth at 10^-6 M after 48 hrs by SRB assay; details: MOLT-4, 48 h, read-out: Activity
[15] = system: SR; experiment: Growth inhibition of human SR cells assessed as cell growth at 10^-7 M after 48 hrs by SRB assay; details: read-out: Activity
[16] = system: SN12C; experiment: Growth inhibition of human SN12C cells assessed as cell growth at 10^-4 M after 48 hrs by SRB assay; details: read-out: Activity
[17] = system: SW-620; experiment: Growth inhibition of human SW620 cells assessed as cell growth at 10^-4 M after 48 hrs by SRB assay; details: SW-620, 48 h, read-out: Activity
[18] = system: NCI-H23; experiment: Cytotoxicity against human NCI-H23 cells after 48 hrs by SRB assay; details: NCI-H23, 48 h
Method in brief: (§2)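 NCI 60-cell-line panel of human tumour lines from nine cancer types. Continuous 48 h exposure at five 10-fold dilutions from 10^-4 to 10^-8 M, with 5-FU as positive control. SRB protein stain read spectrophotometrically at time zero, untreated control and each concentration. GI50, TGI and LC50 were derived from the [(Ti−Tz)/(C−Tz)]×100 growth relations, and out-of-range values are given as > or < the tested limits.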

[19] = Growth inhibition of human SF539 cells assessed as cell growth at 10^-8 M after 48 hrs by SRB assay; details: SF-539, 48 h, read-out: Activity
[20] = system: RPMI-8226; experiment: Growth inhibition of human RPMI8226 cells assessed as cell growth at 10^-8 M after 48 hrs by SRB assay; details: RPMI-8226, 48 h, read-out: Activity
[21] = system: SF-268; experiment: Growth inhibition of human SF268 cells assessed as cell growth at 10^-7 M after 48 hrs by SRB assay; details: SF-268, 48 h, read-out: Activity
[22] = system: SK-MEL-28; experiment: Cytotoxicity against human SK-MEL-28 cells after 48 hrs by SRB assay; details: SK-MEL-28, 48 h; method in brief: as §2
[23] = system: PC-3; experiment: Growth inhibition of human PC3 cells assessed as cell growth at 10^-7 M after 48 hrs by SRB assay; details: PC-3, 48 h, read-out: Activity
[24] = system: CAKI-1; experiment: Growth inhibition of human CAKI-1 cells assessed as cell growth at 10^-4 M after 48 hrs by SRB assay; details: CAKI-1, 48 h, read-out: Activity; method in brief: as §1
[25] = system: NCI-H226; experiment: Cytotoxicity against human NCI-H226 cells after 48 hrs by SRB assay; details: NCI-H226, 48 h; method in brief: as §2
[26] = Growth inhibition of human HCC2998 cells assessed as cell growth at 10^-5 M after 48 hrs by SRB assay; details: HCC 2998, 48 h, read-out: Activity
[27] = Cytotoxicity against human OVCAR3 cells after 48 hrs by SRB assay; details: OVCAR-3, 48 h; method in brief: as §2
[28] = system: NCI-H23; experiment: Growth inhibition of human NCI-H23 cells assessed as cell growth at 10^-5 M after 48 hrs by SRB assay; details: NCI-H23, 48 h, read-out: Activity
[29] = Growth inhibition of human HOP92 cells assessed as cell growth at 10^-8 M after 48 hrs by SRB assay; details: HOP-92, 48 h, read-out: Activity
[30] = Growth inhibition of human OVCAR5 cells assessed as cell growth at 10^-8 M after 48 hrs by SRB assay; details: OVCAR-5, 48 h, read-out: Activity
[31] = system: NCI-H460; experiment: Growth inhibition of human NCI-H460 cells assessed as cell growth at 10^-7 M after 48 hrs by SRB assay; details: NCI-H460, 48 h, read-out: Activity
[32] = read-out: LC50 (the source's name)
[33] = read-out: pLC50 (the source's name) (converted)

## Cc1ccc(-c2nc3ccc(Cl)cc3c(=O)n2/N=C/c2ccccc2)cc1
[1]
  growth at 0.1 µM: 90%
[2]
  growth at 100 µM: 56%
[3]
  growth at 0.01 µM: 91%
[4]
  growth at 10 µM: 43%
[5]
  growth at 0.1 µM: 97%
[6]
  growth at 1 µM: 90%
[7]
  growth at 10 µM: 65%
[8]
  growth at 0.1 µM: 60%
[9]
  growth at 0.01 µM: 91%
[10]
  growth at 0.01 µM: 93%
[11]
  growth at 10 µM: 47%
[12]
  growth at 0.01 µM: 92%
[13]
  growth at 1 µM: 88%
[14]
  growth at 1 µM: 99%
[15]
  growth at 0.1 µM: 93%
[16]
  growth at 100 µM: 42%
[17]
  growth at 100 µM: 52%
[18]; read-out: GI50
  GI50: 100 µM
[18]; [32]
  CC50: > 100 µM
[18]; read-out: TGI
  TGI: > 100 µM
[18]; read-out: pGI50 (converted)
  GI50: > 100 µM
[18]; [33]
  CC50: > 100 µM
[18]; read-out: pTGI
  TGI: > 100 µM
[19]
  growth at 0.01 µM: 90%
[20]
  growth at 0.01 µM: 95%
[21]
  growth at 0.1 µM: 88%
[22]; read-out: GI50
  GI50: 20.6 µM
[22]; [32]
  CC50: > 100 µM
[22]; read-out: TGI
  TGI: > 100 µM
[22]; read-out: pGI50 (converted)
  GI50: 20.4 µM
[22]; [33]
  CC50: > 100 µM
[22]; read-out: pTGI
  TGI: > 100 µM
[23]
  growth at 0.1 µM: 90%
[24]
  growth at 100 µM: 32%
[25]; read-out: GI50
  GI50: 5.14 µM
[25]; [32]
  CC50: > 100 µM
[25]; read-out: TGI
  TGI: > 100 µM
[25]; read-out: pGI50 (converted)
  GI50: 5.13 µM
[25]; [33]
  CC50: > 100 µM
[25]; read-out: pTGI
  TGI: > 100 µM
[26]
  growth at 10 µM: 96%
[27]; read-out: GI50
  GI50: 5.44 µM
[27]; [32]
  CC50: > 100 µM
[27]; read-out: TGI
  TGI: > 100 µM
[27]; read-out: pGI50 (converted)
  GI50: 5.5 µM
[27]; [33]
  CC50: > 100 µM
[27]; read-out: pTGI
  TGI: > 100 µM
[28]
  growth at 10 µM: 65%
[29]
  growth at 0.01 µM: 93%
[30]
  growth at 0.01 µM: 96%
[31]
  growth at 0.1 µM: 99%
